≈ marks a conversion by molar mass, not a printed value. Calls of active or inactive are those of the source. The rule behind the calls is not given here.
What was measured:
[1] = system: Bacillus subtilis; experiment: Antibacterial activity against Bacillus subtilis BS01 assessed as bacterial growth inhibition incubated for 18 hrs by CLSI based broth microdilution method; assay type: functional
In short: (§1)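 CLSI broth microdilution. Log-phase bacteria in Mueller Hinton broth added to 2-fold serial dilutions spanning 128 to 0.25 or 2 to 0.004 µg/mL. Incubated aerobically for 18 h at 37 °C, then OD600 read. MIC is the lowest concentration giving ≥90% growth inhibition; three independent assays.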

[2] = system: Staphylococcus aureus; experiment: Antibacterial activity against ampicillin/kanamycin-resistant Staphylococcus aureus 6917 assessed as bacterial growth inhibition incubated for 18 hrs by CLSI based broth microdilution method; assay type: functional
In short: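 Broth microdilution to CLSI guidelines. Log-phase bacteria grown in Mueller Hinton broth, diluted, then exposed to 2-fold serial dilutions of compound (128 to 0.25 µg/mL or 2 to 0.004 µg/mL). Incubated aerobically 18 h at 37 °C. Growth read as OD600. MIC = lowest concentration giving ≥90% growth inhibition. Three independent assays.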

[3] = system: Escherichia coli; experiment: Antibacterial activity against Escherichia coli 25922 assessed as bacterial growth inhibition incubated for 18 hrs by CLSI based broth microdilution method; assay type: functional; in short: as §1
[4] = Cytotoxicity against African green monkey Vero cells assessed as reduction in cell viability incubated for 72 hrs by alamar blue staining based assay; assay type: toxicity; details: chlorocebus sabaeus
In short: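 Vero cells seeded at about 2 × 10^3 per well, 37 °C, 5% CO2. Compound added after 24 h and incubated 72 h. AlamarBlue (1:10 v/v) then added for 3 h in the dark, read at Ex/Em 560/590 nm. CC50 is the lowest concentration causing 50% loss of viability.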

[5] = system: Bacillus subtilis; experiment: Bactericidal activity against Bacillus subtilis ATCC9372 incubated for 24 hrs by broth microdilution method; assay type: functional
In short: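 MBC from the broth microdilution plates (MHB, 2-fold dilutions). After 24 h, 5 µL aliquots from clear wells were plated on LB agar and incubated aerobically 24 h at 37 °C, then colonies counted. MBC = lowest concentration with no colonies.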

[6] = target: T1, Cell division protein FtsZ (Staphylococcus aureus) (UniProt P0A031); experiment: Inhibition of recombinant Staphylococcus aureus FtsZ assessed as FtsZ polymerization at 10 ug/ml in presence of GTP by absorbance based turbidity assay; details: dose 10.0 µg/ml
T1 sequence (whole entry): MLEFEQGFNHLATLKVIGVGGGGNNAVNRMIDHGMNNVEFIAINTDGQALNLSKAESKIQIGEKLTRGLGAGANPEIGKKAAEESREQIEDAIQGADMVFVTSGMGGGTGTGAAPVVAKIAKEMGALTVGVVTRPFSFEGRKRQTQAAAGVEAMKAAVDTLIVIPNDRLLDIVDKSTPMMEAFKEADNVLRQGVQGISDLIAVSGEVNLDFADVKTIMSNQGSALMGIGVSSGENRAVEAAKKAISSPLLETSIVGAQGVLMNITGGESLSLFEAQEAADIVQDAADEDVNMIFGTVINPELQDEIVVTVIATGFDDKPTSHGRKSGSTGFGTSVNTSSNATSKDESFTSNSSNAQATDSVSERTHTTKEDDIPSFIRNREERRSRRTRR
In short: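 Recombinant S. aureus FtsZ (12 µM) with 1 mM GTP and compound in 50 mM Hepes, 50 mM KCl, 5 mM MgCl2. Polymerization followed continuously at 25 °C as light scattering (A340).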

[7] = target: T1, Cell division protein FtsZ (Staphylococcus aureus); experiment: Inhibition of recombinant Staphylococcus aureus FtsZ-mediated GTPase activity preincubated for 10 mins followed by GTP addition measured after 30 mins by absorbance based assay; details: dose <= 35.0 µg/ml, time 40.0 min
In short: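 S. aureus FtsZ (6 µM) preincubated 10 min at room temperature with a range of compound concentrations in 50 mM Hepes-KOH. KCl 300 mM, MgCl2 5 mM and GTP 1 mM then added, 30 min at 37 °C. Reaction quenched with Cytophos reagent for 10 min; released phosphate read at 620 nm.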

[8] = system: Bacillus subtilis; experiment: Induction of morphological changes in Bacillus subtilis ATCC9372 assessed as increase in cell length at MIC incubated for 3 hrs by microscopic analysis (reference value: 10 um); assay type: functional
[9] = Metabolic stability in rat liver microsomes assessed as compound remaining preincubated for 5 mins followed by NADPH addition measured after 30 mins by LC/MS analysis; assay type: ADME, Microsome; details: time 35 min, read-out: Stability
In short: (§2)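 Liver microsomes (final protein 0.75 mg/mL) with compound in 100 mM phosphate buffer pH 7.4, preincubated 5 min at 37 °C. Reaction started with NADPH regeneration system, stopped at 5, 15, 30 and 45 min with acetonitrile containing internal standard. Percent remaining measured by LC/MS, with ketanserin as reference; variation given as RSD of area ratio.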

[10] = Metabolic stability in human liver microsomes assessed as compound remaining preincubated for 5 mins followed by NADPH addition measured after 5 mins by LC/MS analysis; assay type: ADME, Microsome; details: time 10 min, read-out: Stability; in short: as §2
[11] = Metabolic stability in human liver microsomes assessed as compound remaining preincubated for 5 mins followed by NADPH addition measured after 30 mins by LC/MS analysis; assay type: ADME, Microsome; details: time 35 min, read-out: Stability; in short: as §2
[12] = Metabolic stability in mouse liver microsomes assessed as compound remaining preincubated for 5 mins followed by NADPH addition measured immediately by LC/MS analysis; assay type: ADME, Microsome; details: read-out: Stability
[13] = Metabolic stability in rat liver microsomes assessed as intrinsic clearance preincubated for 5 mins followed by NADPH addition measured upto 45 mins by LC/MS analysis; assay type: ADME, Microsome; details: time < 50 min, read-out: CLH
In short: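 Liver microsomes at 0.75 mg/mL final protein, with test article and NADPH regeneration system (6 mM) in 100 mM phosphate buffer, pH 7.4. Preincubated 5 min at 37 °C, then started with NADPH. Quenched with acetonitrile containing internal standard at 5, 15, 30 and 45 min, centrifuged, and percent remaining measured by LC/MS. Ketanserin served as reference.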

[14] = Half life in ICR mouse at 1 mg/kg, iv measured for 0.08 to 24 hrs by LC-MS/MS analysis; assay type: ADME, organism-based; details: in vivo, time 0.08-24 hrs
In short: (§3)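 Male ICR mice, single intravenous dose formulated in 5% DMSO, 4% ethanol, 5% Cremophor EL, 86% water. Blood sampled at 5, 15, 30 min, 1, 2, 4, 8 and 24 h; plasma stored at -20 °C. Compound quantified by LC-MS/MS, with parameters from non-compartmental analysis.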

[15] = Cmax in ICR mouse at 1 mg/kg, iv measured for 0.08 to 24 hrs by LC-MS/MS analysis; assay type: ADME, organism-based; set-up: time upper 24 hrs, dose 1 mg/kg, time lower 0.08 hrs, route iv; details: in vivo; in short: as §3
[16] = Bioavailability in ICR mouse at 5 mg/kg, po measured for 0.25 to 24 hrs by LC-MS/MS analysis; assay type: ADME, organism-based; details: in vivo, time 0.25-24 hrs
In short: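 Male ICR mice dosed orally with a solution of 5% DMSO, 4% ethanol, 5% Cremophor EL and 86% water. Blood collected at 15, 30 min, 1, 2, 4, 6, 8 and 24 h; plasma stored at -20 °C. Plasma levels measured by LC-MS/MS; parameters by non-compartmental analysis, with bioavailability relative to the 1 mg/kg iv dose.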

[17] = system: Staphylococcus aureus; experiment: Antibacterial activity against Staphylococcus aureus ATCC25923 infected in ICR mouse assessed as reduction in bacterial burden in plasma at 25 mg/kg, ip by colony forming unit assay; assay type: functional, organism-based

Cc1cc(Cl)ccc1-c1cccc(COc2ccc(F)c(C(N)=O)c2F)c1
MIC [1]: 0.016 µg/mL (≈ 0.0413 µM)
MIC [2]: 0.125 µg/mL (≈ 0.322 µM)
MIC [3]: > 128 µg/mL
CC50 at 72 h [4]: > 20 µg/mL
MBC [5]: 0.063 µg/mL (≈ 0.162 µM)
inhibition [6]: Active
inhibition [7]: Active
Activity [8]: >60 um
remaining at 0.5 h [9]: 19.1%
remaining at 5 min [10]: 97.1%
remaining at 0.5 h [11]: 83.4%
remaining at 0 min [12]: 100%
CLint scaled [13]: 183 mL/min/kg
t1/2 [14]: 16.8 min
Cmax [15]: 480 ng/mL
bioavailability [16]: 61.2%
Activity [17]: Active
